Measurements published in ChEMBL document CHEMBL1124574, “Lipophilic analogues of sparsomycin as strong inhibitors of protein synthesis and tumor growth: a structure-activity relationship study” (J Med Chem, 1989).
In brackets after ≈: the same amount, converted by molar mass. Activity calls are given as the source filed them. The calls are words filed in the database; no cut-off is given here.

What was measured:
[1] = Water solubility was determined
[2] = lipophilicity parameter(Rm) was determined; format: physicochemical; conditions: RP-8 HPTLC, 60% methanol/water
Summary of the method: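 Rf measured by reversed-phase RP-8 HPTLC, eluent 60% methanol/water; Rm computed as log(1/Rf − 1).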

[3] = Partition coefficient (logP); conditions: octanol/water
Escherichia coli [4] = assay: In vitro inhibition of Puromycin reaction in the ribosomes from Escherichia coli; format: functional; conditions: read-out: ED50 (the source's name)
Escherichia coli [5] = assay: In vitro inhibition of modified fragment reaction using ribosomes from Escherichia coli; format: functional; conditions: read-out: ED50 (the source's name)
Escherichia coli [6] = assay: In vitro inhibition of polyuridylic acid dependent polyphenylalanine synthesis using ribosomes from Escherichia coli; format: functional; conditions: read-out: ED50 (the source's name)
Escherichia coli [7] = assay: In vitro inhibition of cell growth in Escherichia coli MRE600; format: functional; conditions: read-out: ED50 (the source's name)
L1210 [8] = assay: In vitro inhibition of cell growth in L1210 murine leukemia cells; format: functional; conditions: Mus musculus, read-out: ID50 (the source's name)
Saccharomyces cerevisiae [9] = assay: In vitro inhibition of modified fragment reaction using ribosomes from Saccharomyces cerevisiae; format: functional; conditions: read-out: ED50 (the source's name)
Saccharomyces cerevisiae [10] = assay: In vitro inhibition of polyuridylic acid dependent polyphenylalanine synthesis using ribosomes from Saccharomyces cerevisiae; format: functional; conditions: read-out: ED50 (the source's name)
T-24 = assay: In vitro inhibition of cell growth in T24 bladder carcinoma cell line; format: functional; conditions: Homo sapiens, read-out: ID50 (the source's name)
[11] = (§1) Kinetic constant was determined
WiDr [12] = assay: In vitro inhibition of cell growth in Human WiDr colon carcinoma cell line; format: functional; conditions: read-out: ID50 (the source's name)
[13] = lipophilicity parameter (Rm) was determined; conditions: RP-8 HPTLC, 60% methanol/water
L1210 [14] = assay: In Vivo evaluation for the acute toxicity by L1210 clonogenic assay; format: functional, Mus musculus
[15] = In Vivo evaluation for the acute toxicity in mice; conditions: mouse
Escherichia coli [16] = assay: In vitro inhibition of cell growth in Escherichia coli; format: functional; conditions: read-out: ED50 (the source's name)
[17] = as §1; format: ADME
Escherichia coli [18] = assay: In vitro inhibition of modified fragment reaction using ribosomes from Escherichia coli; Inactive at 100 uM; format: functional
Summary of the method: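 Peptidyl transferase assayed by the fragment-reaction protocol, but with intact N-acetyl-Phe-tRNA as substrate in place of its terminal pentanucleotide; ribosomes from the organism named in the line; 50% inhibitory value derived.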

Saccharomyces cerevisiae [19] = assay: In vitro inhibition of polyuridylic acid dependent polyphenylalanine synthesis using ribosomes from Saccharomyces cerevisiae; Inactive at 100 uM; format: functional
WiDr [20] = assay: In vitro inhibition of cell growth in Human WiDr colon carcinoma cell line; NT means not tested; format: functional; conditions: read-out: ID50 (the source's name)
Summary of the method: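 Human tumor cell line cytotoxicity measured by the automated PIT method (propidium iodide, ink, Triton X-100); ID50 calculated.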

| Compound | solubility [1] | logP [3] | EC50 (Escherichia coli [4]) | EC50 (Escherichia coli [5]) | EC50 (Escherichia coli [6]) | EC50 (Escherichia coli [7]) | IC50 (L1210 [8]) | EC50 (Saccharomyces cerevisiae [9]) | EC50 (Saccharomyces cerevisiae [10]) | IC50 (T-24) | log k0 [11] | IC50 (WiDr [12]) | Rm [13] | T/C (L1210 [14]) | LD50 [15] | EC50 (Escherichia coli [16]) | also measured |
| --- | --- | --- | --- | --- | --- | --- | --- | --- | --- | --- | --- | --- | --- | --- | --- | --- | --- |
| CCCSC[S+]([O-])C[C@H](CO)NC(=O)/C=C/c1c(C)nc(O)nc1O (stereo not given in full) | 1500 µg/mL (≈ 3850 µM) | -0.665 | 0.08 µM | 5.5 µM | 3 µM | 5 µM | 0.14 µM | 7.5 µM | 7 µM | 0.65 µM | 0.117 | 0.89 µM | – | – | – | – | Rm [2]: -0.261 |
| Cc1nc(O)nc(O)c1/C=C/C(=O)N[C@@H](CO)C[S+]([O-])CSC(C)(C)C (stereo not given in full) | – | – | 0.31 µM | 27.5 µM | 31 µM | – | – | 100 µM | 900 µM | – | – | – | – | – | – | – | – |
| CCC[S+]([O-])C[C@H](C)NC(=O)/C=C/c1c(C)nc(O)nc1O (stereo not given in full) | – | – | 0.38 µM | – | 80 µM | 9.5 µM | 0.45 µM | – | 200 µM | – | – | – | – | – | – | – | – |
| Cc1nc(O)nc(O)c1/C=C/C(=O)N[C@@H](CO)C[S+]([O-])CSC1CCCCC1 (stereo not given in full) | – | – | 0.04 µM | 5.2 µM | 6.6 µM | 7.5 µM | 0.6 µM | 12 µM | 5.1 µM | – | – | – | – | – | – | – | – |
| CCCCSC[S+]([O-])C[C@H](C)NC(=O)/C=C/c1c(C)nc(O)nc1O (stereo not given in full) | 940 µg/mL (≈ 2430 µM) | 0.819 | 0.05 µM | 12.1 µM | 3 µM | 2.5 µM | 0.05 µM | 15 µM | 1.9 µM | 0.09 µM | 1.29 | 0.16 µM | 0.218 | 164% | 16.5 mg/kg | – | – |
| CCCCCCCCSC[S+]([O-])C[C@H](C)NC(=O)/C=C/c1c(C)nc(O)nc1O (stereo not given in full) | 15 µg/mL (≈ 33.8 µM) | > 2.42 | 0.46 µM | 46 µM | 8.5 µM | – | 0.03 µM | 60 µM | 1.4 µM | 0.14 µM | – | 0.28 µM | 1.151 | – | – | 15 µM | Log Ko [17]: 3.533 |
| CCCCCCC[S+]([O-])C[C@H](CO)NC(=O)/C=C/c1c(C)nc(O)nc1O (stereo not given in full) | 220 µg/mL (≈ 551 µM) | 1.02 | 0.04 µM | 9 µM | 0.48 µM | – | 0.15 µM | 5.8 µM | 0.1 µM | 0.16 µM | – | 0.28 µM | 0.56 | 330% | 6.1 mg/kg | 1.4 µM | Log Ko [17]: 1.771 |
| CCCCCCCCCC[S+]([O-])C[C@H](CO)NC(=O)/C=C/c1c(C)nc(O)nc1O (stereo not given in full) | – | – | 0.08 µM | 5000 µM | 1.8 µM | – | 0.14 µM | 700 µM | 0.2 µM | – | – | – | – | – | – | 3 µM | – |
| CC(=O)NCCSC[S+]([O-])C[C@H](CO)NC(=O)/C=C/c1c(C)nc(O)nc1O (stereo not given in full) | – | – | 1 µM | 60 µM | 34 µM | 100 µM | 1.9 µM | 56 µM | 32 µM | – | – | – | – | – | – | – | – |
| Cc1nc(O)nc(O)c1/C=C/C(=O)N[C@@H](C)C[S+]([O-])CCl (stereo not given in full) | – | – | – | – | 86 µM | – | 0.15 µM | – | – | – | – | – | – | – | – | 7.5 µM | ED50 (Escherichia coli [18]): inactive; ED50 (Saccharomyces cerevisiae [19]): inactive |
| Cc1nc(O)nc(O)c1/C=C/C(=O)N[C@@H](CO)C[S@@+]([O-])CCl | – | – | – | – | – | – | – | – | – | – | – | – | – | – | – | 20 µM | – |
| CCCCCSC[S+]([O-])C[C@H](CO)NC(=O)/C=C/c1c(C)nc(O)nc1O (stereo not given in full) | 280 µg/mL (≈ 671 µM) | 0.6 | 0.03 µM | 2.6 µM | 1 µM | 1 µM | 0.06 µM | 2.7 µM | 0.17 µM | 0.28 µM | 1.168 | 0.4 µM | 0.16 | 386% | 4.7 mg/kg | – | – |
| CCCCSC[S+]([O-])C[C@H](CO)NC(=O)/C=C/c1c(C)nc(O)nc1O (stereo not given in full) | 570 µg/mL (≈ 1410 µM) | 0.143 | 0.06 µM | 5.1 µM | 1.8 µM | 3 µM | 0.1 µM | 4.8 µM | 1 µM | 0.23 µM | 0.777 | 0.31 µM | -0.028 | 156% | 2.33 mg/kg | – | – |
| CCCCCC[S+]([O-])C[C@H](CO)NC(=O)/C=C/c1c(C)nc(O)nc1O (stereo not given in full) | 890 µg/mL (≈ 2310 µM) | 0.41 | 0.18 µM | 7.5 µM | 0.75 µM | – | 0.14 µM | 5 µM | 0.14 µM | 0.35 µM | – | 0.39 µM | 0.235 | 135% | 1.6 mg/kg | 3 µM | Log Ko [17]: 1.111 |
| CSC[S+]([O-])C[C@H](CO)NC(=O)/C=C/c1c(C)[nH]c(=O)[nH]c1=O (stereo not given in full) | 3800 µg/mL (≈ 10500 µM) | -1.71 | 0.1 µM | 3.2 µM | 8.5 µM | 11 µM | 0.48 µM | 2.8 µM | 5.2 µM | 0.91 µM | -0.676 | 0.92 µM | – | 117% | 0.26 mg/kg | – | Rm [2]: -0.638 |
| CSC[S+]([O-])C[C@H](C)NC(=O)/C=C/c1c(C)nc(O)nc1O (stereo not given in full) | 18000 µg/mL (≈ 52100 µM) | -0.699 | 0.25 µM | 18 µM | 14.6 µM | 5.6 µM | 0.07 µM | 39 µM | 50 µM | 0.44 µM | -0.209 | – | -0.404 | 216% | 2.33 mg/kg | – | IC50 (WiDr [20]): 0.58 µM |
| CCCCCCCCSC[S+]([O-])C[C@H](CO)NC(=O)/C=C/c1c(C)nc(O)nc1O (stereo not given in full) | 13 µg/mL (≈ 28.3 µM) | > 2.42 | 0.25 µM | 60 µM | 1.6 µM | – | 0.1 µM | 300 µM | 1.3 µM | 0.06 µM | – | 0.22 µM | 0.895 | 151% | 29.5 mg/kg | 4.4 µM | Log Ko [17]: 3.333 |
| CCC[S+]([O-])C[C@H](CO)NC(=O)/C=C/c1c(C)nc(O)nc1O (stereo not given in full) | – | – | 0.23 µM | 4.5 µM | 140 µM | 36 µM | 0.75 µM | 6.2 µM | 42 µM | – | – | – | – | – | – | – | – |
